According to ChEMBL document CHEMBL4819106, “Aminopyrazole based CDK9 PROTAC sensitizes pancreatic cancer cells to venetoclax” (Bioorg Med Chem Lett, 2021):
Calls of active or inactive are those of the source. No cut-off for these calls is given here.

Tests used:
MIA PaCa-2 = assay: Antiproliferative activity against human MIA PaCa-2 cells assessed as cell growth inhibition at 5 uM measured after 3 days by Prestoblue assay relative to control; assay type: functional; details: MIA PaCa-2, 72 h, time 3 day, read-out: GI
How it was run: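 MiaPaCa2 cells were exposed for 3 days to single agents (Bcl2-family inhibitors or CDK9 degrader) at equimolar concentration. Viability was read by PrestoBlue.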

[1] = target: Cyclin-dependent kinase 7 (Homo sapiens) (UniProt P50613); assay: Inhibition of CDK7 in human HEK293 cells assessed as reduction in CDK7 level at 10 uM incubated for 24 hrs by Western blot analysis; assay type: cell-based
Cyclin-dependent kinase 7 (Homo sapiens), sequence (P50613 whole entry): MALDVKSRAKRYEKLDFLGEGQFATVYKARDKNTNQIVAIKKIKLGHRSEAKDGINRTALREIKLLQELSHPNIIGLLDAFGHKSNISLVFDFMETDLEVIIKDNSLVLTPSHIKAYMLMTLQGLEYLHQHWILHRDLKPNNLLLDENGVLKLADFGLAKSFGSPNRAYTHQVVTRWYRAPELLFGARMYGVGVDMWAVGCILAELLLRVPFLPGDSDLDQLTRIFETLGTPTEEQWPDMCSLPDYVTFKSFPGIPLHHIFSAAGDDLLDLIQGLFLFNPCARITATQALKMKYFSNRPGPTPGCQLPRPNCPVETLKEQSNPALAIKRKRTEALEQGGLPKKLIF
How it was run: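 HEK293 cells were treated at indicated concentrations for 24 h. Lysates were analysed by western blot and probed for CDK family members, including CDK7 and CDK9.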

[2] = target: Protein cereblon/Cyclin-dependent kinase 9 (Homo sapiens, UniProt P50750+Q96SW2); assay: Protac activity at CDK9/CRBN in human HEK293 cells assessed as degradation of CDK9 at 0.01 to 10 uM incubated for 24 hrs by Western blot analysis; assay type: cell-based; details: dose 0.01-10 µM
Protein cereblon/Cyclin-dependent kinase 9, sequence (P50750 whole entry, looked up): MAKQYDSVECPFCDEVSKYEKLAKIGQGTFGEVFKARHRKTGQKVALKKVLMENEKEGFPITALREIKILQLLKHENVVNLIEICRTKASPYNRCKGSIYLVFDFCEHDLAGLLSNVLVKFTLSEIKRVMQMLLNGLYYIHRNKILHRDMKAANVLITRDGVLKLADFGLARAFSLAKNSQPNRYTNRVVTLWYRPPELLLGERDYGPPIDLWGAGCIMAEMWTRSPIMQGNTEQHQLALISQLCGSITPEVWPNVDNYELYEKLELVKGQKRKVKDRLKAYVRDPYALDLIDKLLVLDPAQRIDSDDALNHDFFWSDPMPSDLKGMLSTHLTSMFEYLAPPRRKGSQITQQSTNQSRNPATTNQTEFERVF
Protein cereblon/Cyclin-dependent kinase 9, sequence (Q96SW2 whole entry, looked up): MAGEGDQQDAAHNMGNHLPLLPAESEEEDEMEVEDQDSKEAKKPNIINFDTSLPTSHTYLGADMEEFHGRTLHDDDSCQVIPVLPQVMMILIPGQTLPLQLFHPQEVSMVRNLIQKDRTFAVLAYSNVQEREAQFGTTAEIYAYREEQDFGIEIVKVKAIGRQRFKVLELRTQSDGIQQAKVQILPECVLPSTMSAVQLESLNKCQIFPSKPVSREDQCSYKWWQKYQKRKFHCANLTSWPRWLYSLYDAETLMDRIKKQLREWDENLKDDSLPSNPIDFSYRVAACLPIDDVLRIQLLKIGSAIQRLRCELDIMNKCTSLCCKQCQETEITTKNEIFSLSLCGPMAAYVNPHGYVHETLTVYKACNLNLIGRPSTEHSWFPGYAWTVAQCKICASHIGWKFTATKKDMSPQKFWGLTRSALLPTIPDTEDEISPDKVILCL
How it was run: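 HEK293 cells were treated with increasing concentrations (0.01–10 μM) for 24 hr. Lysates were analysed by western blot for CDK9 degradation.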

CC1(C)CCC(c2ccc(Cl)cc2)=C(CN2CCN(c3ccc(C(=O)NS(=O)(=O)c4ccc(N[C@H](CCN5CCOCC5)CSc5ccccc5)c(S(=O)(=O)C(F)(F)F)c4)cc3)CC2)C1 [NAVITOCLAX]
inhibition of growth at 5 µM (MIA PaCa-2): 50%

CN1CC[C@H](c2c(O)cc(O)c3c(=O)cc(-c4ccccc4Cl)oc23)[C@H](O)C1
Activity [1]: inactive

O=C(COc1ccc(CC(=O)Nc2cc(C3CCC3)[nH]n2)cc1)NCCCCNc1cccc2c1C(=O)N(C1CCC(=O)NC1=O)C2=O (stereo unspecified)
Activity [2]: inactive

O=C(CCCOc1ccc(CC(=O)Nc2cc(C3CCC3)[nH]n2)cc1)NCCOCCOCCNc1cccc2c1C(=O)N(C1CCC(=O)NC1=O)C2=O (stereo unspecified)
Activity [2]: inactive

O=C(COCCOCCOCCOc1cccc(CC(=O)Nc2cc(C3CCC3)[nH]n2)c1)NCCOCCOCCNc1cccc2c1C(=O)N(C1CCC(=O)NC1=O)C2=O (stereo unspecified)
Activity [2]: inactive

O=C(CCCOc1ccc(CC(=O)Nc2cc(C3CCC3)[nH]n2)cc1)NCCCOCCOCCOCCCNc1cccc2c1C(=O)N(C1CCC(=O)NC1=O)C2=O (stereo unspecified)
Activity [2]: inactive
